This passage reports IC50 and Activity results from ChEMBL document CHEMBL1667725, “Tuberatolides, potent FXR antagonists from the Korean marine tunicate Botryllus tuberatus” (J Nat Prod, 2011).

Broadly, the IC50 is the concentration that gives 50% inhibition.

Calls of active or inactive are those of the source. The calls are words filed in the database; no cut-off is given here.

Assay [1] is described as follows: Cytotoxicity against african green monkey CV1 cells by MTT assay. The note with it: Chlorocebus aethiops, CV-1. It counts as cell-based. In a few lines:
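CV-1 cells, viability read by MTT; each experiment repeated more than three times.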
A general note: Formazan colour is commonly taken as a measure of viable cells.

The target in assay [2] is T1, Progesterone receptor (Homo sapiens) (UniProt P06401).
T1 sequence (whole entry): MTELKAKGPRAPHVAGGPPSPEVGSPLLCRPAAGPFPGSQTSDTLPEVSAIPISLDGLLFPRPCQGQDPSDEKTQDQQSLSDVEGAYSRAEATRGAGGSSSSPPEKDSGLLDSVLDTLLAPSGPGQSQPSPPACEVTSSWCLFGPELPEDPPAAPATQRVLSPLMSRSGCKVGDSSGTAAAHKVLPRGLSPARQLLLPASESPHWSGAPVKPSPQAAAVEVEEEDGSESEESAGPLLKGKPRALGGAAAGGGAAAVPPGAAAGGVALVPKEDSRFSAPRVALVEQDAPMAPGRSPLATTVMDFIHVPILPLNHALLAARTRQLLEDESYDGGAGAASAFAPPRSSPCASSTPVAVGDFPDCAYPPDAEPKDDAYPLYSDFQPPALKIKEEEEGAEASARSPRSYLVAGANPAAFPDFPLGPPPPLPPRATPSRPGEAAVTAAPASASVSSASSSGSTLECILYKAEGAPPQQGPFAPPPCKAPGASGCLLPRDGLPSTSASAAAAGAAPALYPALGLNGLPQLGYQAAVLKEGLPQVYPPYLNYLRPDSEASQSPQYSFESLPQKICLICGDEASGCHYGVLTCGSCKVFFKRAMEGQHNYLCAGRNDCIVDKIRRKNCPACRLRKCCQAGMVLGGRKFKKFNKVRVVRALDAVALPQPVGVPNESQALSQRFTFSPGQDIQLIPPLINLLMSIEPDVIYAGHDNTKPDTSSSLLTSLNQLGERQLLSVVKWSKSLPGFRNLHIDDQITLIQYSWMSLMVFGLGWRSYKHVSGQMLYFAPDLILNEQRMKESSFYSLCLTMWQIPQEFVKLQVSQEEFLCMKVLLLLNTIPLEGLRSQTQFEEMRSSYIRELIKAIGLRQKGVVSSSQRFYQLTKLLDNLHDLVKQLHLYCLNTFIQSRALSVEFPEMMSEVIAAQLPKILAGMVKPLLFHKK
Put plainly: Effect on human Gal4-fused PR at 10 uM by luciferase reporter gene assay. Background: Reporter assays use an easily measured gene product as a stand-in for the process of interest.

As for `CC(C)=CCCC1=C[C@@H](C/C(C)=C/CC[C@]2(C)C=Cc3cc(O)cc(C)c3O2)OC1=O` [2'-EPI-TUBERATOLIDE B], in assay [1], it took 30 µM to reach half-maximal inhibition (IC50). Also, the outcome in assay [2] was inactive.
In the same order, the values of `CC(C)=CCC/C(=C/CC/C(C)=C/CC[C@]1(C)C=Cc2cc(O)cc(C)c2O1)C(=O)O` [(R)-SARGACHROMENOL] are 45 µM and “inactive”.
`CC(C)=CCC/C(=C/CC/C(C)=C/CC[C@@]1(C)C=Cc2cc(O)cc(C)c2O1)C(=O)O` [(S)-SARGACHROMENOL] had a 50% inhibitory concentration (IC50) in assay [1] of 56 µM. The outcome in assay [2] was inactive.
Taken in the same sequence, the figures for `CC(=O)CC/C=C(\C)C[C@@H]1C=C(CCC=C(C)C)C(=O)O1` [TUBERATOLIDE A] were above 100 µM and “inactive”.
In the same order, the values of `CC(C)=CCCC1=C[C@@H](C/C(C)=C/CC[C@@]2(C)C=Cc3cc(O)cc(C)c3O2)OC1=O` [TUBERATOLIDE B] are 31 µM and “inactive”.
Regarding `CC(C)=CCCC1=C[C@@H](C/C(C)=C/CC/C(C)=C/CC2=CC(=O)C=C(C)C2=O)OC1=O` [YEZOQUINOLIDE], the midpoint of inhibition in assay [1], the IC50, lay at 50 µM. In addition, in assay [2], the result was inactive.
